# Test results published in PMC9072715 (RSC Advances, 2019).
# What was measured:
# rabbit erythrocytes = test: Hemolysis of red blood cells assay; format: cell-based, NewZealand rabbit; conditions: 10% rabbit erythrocyte suspension, 3 to 48 μM, 4 hours, room temperature
# How it was run: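 Heparinized blood came from a healthy New Zealand rabbit. Erythrocytes were washed three times in saline and diluted to a 10% suspension. The suspension was mixed 1:1 by volume with sample solution (0–48 μM test compound) and left 4 h at room temperature. Hemolysis was then assessed by observation.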
# MCF-7 cells = test: CCK-8 anti-proliferative assay, MCF-7; format: cell-based, human; conditions: read-out: IC50 MCF-7; MCF-7, CCK-8, 48 h
# How it was run: (§1)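 Log-phase cells in DMEM were plated at 1 × 10^4 per well and allowed 12 h at 37 °C and 5% CO2. Test compounds (0–80 μM) were added for 48 h. Medium was replaced with medium containing 10% CCK-8 for 4 h, and A450 was read. Percent inhibition was calculated against the untreated control and doxorubicin (positive control), and IC50 was obtained by curve fitting.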
# HeLa cells = test: CCK-8 anti-proliferative assay, HeLa; format: cell-based; conditions: Homo sapiens, 48 h, read-out: IC50 HeLa, HeLa, CCK-8, 48 h
# How it was run: as §1
Structure (SMILES),Hemolytic effect (rabbit erythrocytes),IC50 (MCF-7 cells),IC50 (HeLa cells)
"C/C=C(\C)C(=O)O[C@H]1[C@H](OC(C)=O)[C@]2(CO)[C@H](O)C[C@]3(C)C(=CC[C@@H]4[C@@]5(C)CC[C@H](O[C@@H]6O[C@H](C(=O)O)[C@@H](O[C@@H]7O[C@H](CO)[C@@H](O)[C@H](O)[C@H]7O)[C@H](O)[C@H]6O[C@@H]6O[C@H](CO)[C@@H](O)[C@H](O)[C@H]6O)[C@](C)(CO)[C@@H]5CC[C@]43C)[C@@H]2CC1(C)C [Compound 6, Escin Ia]",showed hemolytic effect at 24 and 48 μM,–,–
"C/C=C(/C)C(=O)O[C@H]1[C@H](OC(C)=O)[C@]2(CO)[C@H](O)C[C@]3(C)C(=CC[C@@H]4[C@@]5(C)CC[C@H](O[C@@H]6O[C@H](C(=O)O)[C@@H](O[C@@H]7O[C@H](CO)[C@@H](O)[C@H](O)[C@H]7O)[C@H](O)[C@H]6O[C@@H]6O[C@H](CO)[C@@H](O)[C@H](O)[C@H]6O)[C@](C)(CO)[C@@H]5CC[C@]43C)[C@@H]2CC1(C)C [Compound 7, Escin Ib]",–,> 80 µM,55 µM
